# mIAP block: inhibitors of mouse IAP, primary screen, biochemical, luminescence, uHTS; AID 2806, 2010; purified mouse IAP, CDP-Star luminescence, 30 min; 330,000 compounds, 0.2% hits; intestinal alkaline phosphatase [Mus musculus]; inhibition, % at 10 µM;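 active = inhibition of at least 40% at 10 µM in the primary screen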;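 also: plate controls were DMSO with enzyme for no effect and no enzyme wells for full effect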
# bIAP act: bovine intestinal alkaline phosphatase activators, primary screen, biochemical, bovine IAP, CDP-star luminescence; purified bovine IAP, 30 min; stronger effect = higher value; fold of DMSO-control signal, blank-subtracted; activation factor at 20 µM; 200,000 compounds, 0.17% hits; AID 1016, 2008;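 active = activation factor of 2 or more at 20 µM, a signal rise over negative controls twice the positive control's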
# bIAP inhibitor: bovine intestinal alkaline phosphatase inhibitors, primary screen, selectivity assay for TNAP inhibitor project, biochemical, bovine IAP, CDP-star luminescence; 190,000 tested, under 10 active; inhibition, % at 20 µM; purified bovine IAP, 30 min; alkaline phosphatase, intestinal [Bos taurus];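 active = over 50% inhibition of intestinal alkaline phosphatase at 20 µM in the single-dose screen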
#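 Assay system – bovine IAP enzyme · Quantity – bovine IAP at 1/65,000,000 final dilution · Detection – CDP-star luminescence signal · Times – 30 min reaction at room temperature · Also added – CDP-star substrate at 30 µM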
# hIAP activ: human IAP activators, primary screen, biochemical, luminescence, uHTS. activation factor at 10 µM. AID 2524, 2010. purified human IAP, CDP-Star luminescence, 30 min; stronger effect = higher value; 1 = vehicle-only enzyme, 0 = enzyme-free background. 330,000 compounds, 0.16% hits;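 active = activation factor of the enzyme at least 2-fold when tested at 20 µM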
# Target sequence (P09923 whole entry, looked up): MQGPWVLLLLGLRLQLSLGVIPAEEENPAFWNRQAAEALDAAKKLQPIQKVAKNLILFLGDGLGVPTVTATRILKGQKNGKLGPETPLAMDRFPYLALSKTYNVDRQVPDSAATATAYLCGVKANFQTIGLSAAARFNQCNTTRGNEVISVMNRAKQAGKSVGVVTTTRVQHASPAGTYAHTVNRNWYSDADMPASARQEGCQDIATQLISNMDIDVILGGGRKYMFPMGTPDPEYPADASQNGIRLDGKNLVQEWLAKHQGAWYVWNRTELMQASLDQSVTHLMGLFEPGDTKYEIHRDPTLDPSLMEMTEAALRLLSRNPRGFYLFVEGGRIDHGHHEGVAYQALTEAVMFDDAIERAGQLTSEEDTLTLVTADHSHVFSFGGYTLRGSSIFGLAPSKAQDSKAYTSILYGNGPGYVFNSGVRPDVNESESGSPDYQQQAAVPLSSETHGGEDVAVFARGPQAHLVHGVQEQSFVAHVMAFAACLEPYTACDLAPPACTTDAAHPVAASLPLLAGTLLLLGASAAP
# hIAP block: human IAP inhibitors, primary screen, biochemical, luminescence, uHTS; AID 2544, 2010; Intestinal-type alkaline phosphatase (Homo sapiens), P09923; 330,000 compounds, 0.12% hits; inhibition, % at 10 µM; purified IAP, CDP-Star luminescence, 30 min;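 active = inhibition reaching a set limit with compound at 10 µM in the primary screen, cut at about 35% in these data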;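 also: plate controls were DMSO wells with enzyme for no effect and no-enzyme buffer wells for full effect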
# mIAP act: activators of mouse IAP, primary screen, biochemical, luminescence, uHTS; intestinal alkaline phosphatase [Mus musculus]; muIAP, CDP-Star luminescence, 30 min; stronger effect = higher value; 1 = vehicle-only enzyme signal, 0 = enzyme-free wells; activation factor at 10 µM; 330,000 compounds, 0.24% hits; AID 2805, 2010;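 active = activation factor of at least 2 at 20 µM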
#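 System: Mouse IAP enzyme | Also added: CDP-Star substrate | Dosing: Compounds dispensed in DMSO | Schedule: 30 min enzyme-substrate-compound incubation at room temperature | Technique: Chemiluminescence readout | Control set: DMSO-only wells and no-enzyme negative control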
# The depositor's hits bear a star; i = inactive; nt = no result shown. Only some compounds are listed: those with a hit (about 0.77% of all), similar ones and a draw of the others.
SMILES,mIAP block,bIAP act,bIAP inhibitor,hIAP activ,hIAP block,mIAP act
COC(=O)c1cccc(NC(=S)NCCC2=CCCCC2)c1,-82,1,3,0.92,8,1.8
N#Cc1sc2nc(-c3ccccc3)cc(-c3ccco3)c2c1N,48*,0.9,11,0.96,4,0.52
CCNc1nc(NCC)nc(Oc2ccc(OCc3ccccc3)nn2)n1,2,0.9,10,0.92,8,0.98
CCC(C(=O)NC1CCCC1)N(Cc1cccs1)C(=O)Cn1nnc(-c2ccc(OC)c(OC)c2)n1 (stereo not given),-109,0.9,6,1.3,-29,2.1*
CC(C)c1nc(SCC(=O)N2CCCC2)c2ccccc2n1,3,1.1,-10,0.86,14,0.97
O=C(Nc1ccccc1C(=O)NC(Cc1ccccc1)C(=O)NC1CCCCCC1)c1ccccc1 (stereo not given),-129,1.1,-6,0.94,6,2.3*
O=c1ccc(-c2ccccc2)no1,-6,nt,nt,1.2,-18,1.1
CN(C)c1ccc(/C=C(/C(=O)c2ccc(Cl)cc2Cl)n2cncn2)cc1,42*,0.9,6,0.75,25,0.58
CC(Cc1cccs1)NC(=O)Nc1ccc(Cl)cc1 (stereo not given),-130,0.8,16,1.1,-12,2.3*
Fc1ccc(N2CCN(Cc3c[nH]c4ccccc34)CC2)cc1,-1,nt,nt,0.62,38*,1
Cc1cc(C)nc(/N=C(\N)Nc2ccc(OCc3ccccc3)cc2)n1,-70,6.2*,i,2.1*,-108,1.7
O=C(Nc1ccccc1)Nc1ccc(Br)c(Cl)c1,-234,1,0,1.3,-29,3.3*
CN(C)c1ccc(N=Nc2cccc(F)c2)cc1,12,nt,nt,0.95,5,0.88
CCC(=O)Nc1cccc(C2=NN(c3ccccc3)C(c3ccc(OC)cc3)C2)c1 (stereo not given),-173,nt,nt,1.4,-39,2.7*
O=C(Nc1ccc(F)c(Cl)c1)Nc1ccc(Cl)cn1,-5,1.1,-8,0.99,1,1
Cc1cc(C)c(C(=O)Nc2ccc(Br)c(C(F)(F)F)c2)c(C)c1,-114,1.1,-9,1.1,-7,2.1*
Cc1cc(C)n(C(=O)CN2C(=O)CCC2=O)n1,-4,0.9,14,1.1,-7,1
CC1CC(C)(C)NCCNC(C)CC(C)(C)NCCN1 (stereo not given),-18,2.8*,-177,1,-4,1.2
Cn1cnnc1SCC(=O)N1CCC(Cc2ccccc2)CC1,-20,2.4*,-140,1.1,-14,1.2
CCN1CCN(C(=O)C(Cc2ccccc2)NC(=O)c2ccc(Cl)c(S(=O)(=O)N(C)C)c2)CC1 (stereo not given),-3,nt,nt,1.1,-14,1
COc1ccc(-c2noc(CCC(=O)NCCCN3CCC(C)CC3)n2)cc1,-12,1,-4,1,-1,1.1
COc1ccc(C(C(=O)NC2CCCC2)N(Cc2ccc(F)cc2)C(=O)c2ccn[nH]2)cc1OC (stereo not given),-63,2.1*,-114,0.93,7,1.6
COC(=O)C1=C(C)NC(=O)NC1c1ccc(N2CCC(c3ccccc3)=N2)cc1 (stereo not given),-119,1,-2,1.2,-21,2.2*
CC(C)CCCCCCNC(=S)Nc1ccc(S(=O)(=O)N2CCOCC2)cc1,-125,0.9,6,0.94,6,2.2*
CCc1ccc(NC(=S)NC2CC3CCC(C2)N3Cc2ccco2)cc1 (stereo not given),-32,0.9,5,1,-4,1.3
SMILES,mIAP block,bIAP act,bIAP inhibitor,hIAP activ,hIAP block,mIAP act
O=c1[nH]n2c(=O)c3c([nH]c2c1N=Nc1cccc(Cl)c1)CCC3,nt,1.2,-24,nt,nt,nt
COC(=O)c1ccc(NC(=S)NCCC2=CCCCC2)cc1,-147,1.1,-6,1.2,-18,2.5*
Cc1ccc(S(=O)(=O)Nc2cccc(/C=C/C(=O)O)c2)cc1,-4,1,2,1,-3,1
COC(=O)c1[nH]c2cccc(OC)c2c1NC(=O)CN1CC2(C)CC1CC(C)(C)C2 (stereo not given),-4,1,4,1.1,-10,1
CCN(C(=O)COC(=O)CNS(=O)(=O)c1ccc2ccccc2c1)C1CCCCC1,5,nt,nt,0.96,4,0.95
O=C(Cn1c(CSc2ccccc2)nc2ccccc21)Nc1ccccc1,nt,1.1,-8,nt,nt,nt
COC(=O)c1sccc1S(=O)(=O)Nc1ccc(C)cc1,2,nt,nt,1,-3,0.98
CCOC(=O)c1c(C)[nH]c(C)c1C(=O)COC(=O)c1ccc(OC)c(OC)c1,-1,1.2,-18,1.1,-8,1
O=C(CNc1cccc2ccccc12)N/N=C/c1ccc(C(=O)O)cc1,20,0.9,13,0.9,10,0.8
O=C(c1ccco1)N(Cc1cccc(F)c1)C1CCS(=O)(=O)C1 (stereo not given),11,nt,nt,1,-4,0.89
Fc1cccc(/C=N/Nc2ncnc3nc[nH]c23)c1,-10,1,0,2,-97,1.1
Cc1ncoc1C(=O)Nc1ccc2c(c1)OCCO2,8,0.9,5,0.84,16,0.92
O=C(Oc1c(CN2CCOCC2)cc(Cl)c2cccnc12)c1ccccc1Cl,0,1.1,-13,1.2,-16,1
N#Cc1cc2c(nc1SCc1ccccc1)CCCCC2,-1,0.6,36,0.76,24,1
CCc1ccccc1NC(=S)NCCSc1ccc(Cl)cc1,-102,0.5,nt,0.81,19,2*
Cc1ccc(NC(=O)CSc2nc3ccccc3c(=O)n2CCCN2CCCCC2)cc1Cl,-46,2.6*,-162,1.3,-33,1.5
CCCC(=O)OCCNc1cc(Sc2nc3ccccc3[nH]2)c2nonc2c1[N+](=O)[O-],12,3.5*,-251,0.88,12,0.88
S=C(NCc1cccnc1)Nc1cc(Cl)cc(Cl)c1,-109,nt,nt,0.92,8,2.1*
